Assay results as given in ChEMBL document CHEMBL4680373, “Evaluation of 5-(Trifluoromethyl)-1,2,4-oxadiazole-Based Class IIa HDAC Inhibitors for Huntington's Disease” (ACS Med Chem Lett, 2021).

Key:
Cytochrome P450 2C8 = Cytochrome P450 2C8 (Homo sapiens, UniProt P10632); assay: Inhibition of CYP2C8 in human liver microsomes using amodiaquine as substrate incubated for 15 mins by LC-MS/MS analysis; assay type: ADME
[1] = Toxicity in CBAxC57BL/6J mouse assessed as effect on body weight at 10 to 100 mg/kg, po bid for 14.5 days; assay type: organism-based; conditions: in vivo, 348 h, dose 10-100 mg/kg, time 14.5 day
In short: (§1)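 R6/2 HD mice and wild-type littermates, male and female, were dosed orally b.i.d. at 10, 30 or 100 mg/kg or with vehicle for 14.5 days. Vehicle was 10% (w/v) hydroxypropyl-β-cyclodextrin in 50 mM citrate buffer. Body weight, body temperature, passive observations and active manipulation scores were recorded. Blood and brain were collected 2 h after the final dose.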

Histone deacetylase 1 = Histone deacetylase 1 (Homo sapiens, UniProt Q13547); assay: Inhibition of HDAC1 (unknown origin) using Ac-Arg-Gly-Lys(Ac) as substrate by fluorogenic assay
Cytochrome P450 1A2 = Cytochrome P450 1A2 (Homo sapiens, UniProt P05177); assay: Inhibition of CYP1A2 in human liver microsomes using phenacetin as substrate incubated for 30 mins by LC-MS/MS analysis; assay type: ADME
[2] = target: Muscarinic acetylcholine receptor M2 (Homo sapiens, UniProt P08172); assay: Displacement of [3H]AF-DX384 from human recombinant M2 receptor incubated for 1 hr by radiometric scintillation counting analysis
[3] = target: Muscarinic acetylcholine receptor M2 (Homo sapiens) (UniProt P08172); assay: Displacement of [3H]AF-DX384 from human recombinant M2 receptor at 10 uM incubated for 1 hr by radiometric scintillation counting analysis
In short: (§2)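 Broad selectivity panel of binding, cellular, functional and enzymatic assays run by a contract lab. Each test was done at a single 10 μM concentration and reported as percent inhibition.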

[4] = Tmax in C57BL/6J mouse blood at 11.5 mg/kg, po administered via gavage by LC-MS/MS analysis; assay type: ADME, organism-based
[5] = In vivo inhibition of Class 1 HDAC in C57BL/6J mouse brain assessed as increase in histone H3/H4 acetylation administered orally via gavage measured after 2 hrs by western blot analysis; assay type: organism-based; conditions: po, dose 10-100 mg/kg
In short: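 Brain samples were taken 2 h after single oral gavage doses (10, 30, 100 mg/kg). Western blots probed H3, H4 and tubulin acetylation, each normalized to its own total-protein band. Comparison was against samples taken 5 min after a 10 mg/kg dose.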

[6] = Toxicity in CBAxC57BL/6J mouse assessed as effect on ataxia at 10 to 100 mg/kg, po bid for 14.5 days; assay type: organism-based; conditions: in vivo, 348 h, dose 10-100 mg/kg, time 14.5 day; in short: as §1
Histone deacetylase 9 = Histone deacetylase 9 (Homo sapiens, UniProt Q9UKV0); assay: Inhibition of HDAC9 (unknown origin) using Boc Lys(TFA) as substrate by fluorogenic assay
In short: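 Biochemical HDAC isoform assay with the artificial fluorogenic substrate Boc-Lys-(TFA)-AMC, which is specific to class IIa enzymes and HDAC8. IC50 taken as the geometric mean of three experiments.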

[7] = Oral bioavailability in C57BL/6J mouse at 11.5 mg/kg administered via gavage by LC-MS/MS analysis; assay type: ADME, organism-based; conditions: in vivo
In short: (§3)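 Fed male C57Bl/6 mice dosed once intravenously at 3.3 mg/kg and by oral gavage at 11.5 mg/kg. Compound levels were quantified to derive PK parameters.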

[8] = Metabolic stability of the compound in C57BL/6 mouse plasma at 5 uM measured for 60 mins by LC-MS/MS analysis; assay type: ADME, cell-free; conditions: 1 h
[9] = Plasma clearance in C57BL/6J mouse at 3.3 mg/kg, iv by LC-MS/MS analysis; assay type: ADME, organism-based; in short: as §3
[10] = target: Voltage-gated inwardly rectifying potassium channel KCNH2 (Homo sapiens, UniProt Q12809); assay: Inhibition of human ERG
In short: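 hERG affinity was measured on the IonWorks automated electrophysiology platform and reported as Kd.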

[11] = Toxicity in CBAxC57BL/6J mouse assessed as effect on flat body posture at 10 to 100 mg/kg, po bid for 14.5 days; assay type: organism-based; conditions: in vivo, 348 h, dose 10-100 mg/kg, time 14.5 day; in short: as §1
[12] = Stability of the compound in 10% (w/v) hydroxypropyl-beta-cyclodextrin in 50 mM citrate buffer at pH 5 measured over 30 days; assay type: physicochemical; conditions: pH 5, 720 h, time 30 day
[13] = In vivo inhibition of Class 1/2B HDAC in C57BL/6J mouse brain assessed as increase in global pan-acetylation at 10 mg/kg, po administered via gavage measured after 2 hrs by dot blot technique; assay type: organism-based
In short: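 Mice received single oral gavage doses of 10, 30 or 100 mg/kg, and brains were sampled from 0.25 to 12 h. Brain compound levels were measured by LC-MS/MS. Dot blots read H4K12 acetylation normalized to histone H4, or pan-acetyl-lysine normalized to tubulin.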

[14] = Toxicity in CBAxC57BL/6J mouse assessed as effect on struggle by tail at 10 to 100 mg/kg, po bid for 14.5 days; assay type: organism-based; conditions: in vivo, 348 h, dose 10-100 mg/kg, time 14.5 day; in short: as §1
Histone deacetylase 2 = Histone deacetylase 2 (Homo sapiens, UniProt Q92769); assay: Inhibition of HDAC2 (unknown origin) using Ac-Arg-Gly-Lys(Ac) as substrate by fluorogenic assay
[15] = target: Muscarinic acetylcholine receptor M1 (Homo sapiens) (UniProt P11229); assay: Displacement of [3H]pirenzapine from human recombinant M1 receptor at 10 uM incubated for 1 hr by radiometric scintillation counting analysis; in short: as §2
Homo sapiens = species: Homo sapiens; assay: Inhibition of sodium channel (unknown origin) at 10 uM; in short: as §2
[16] = Toxicity in CBAxC57BL/6J mouse assessed as effect on tail tremor at 10 to 100 mg/kg, po bid for 14.5 days; assay type: organism-based; conditions: in vivo, 348 h, dose 10-100 mg/kg, time 14.5 day; in short: as §1
Cytochrome P450 3A4 = Cytochrome P450 3A4 (Homo sapiens, UniProt P08684); assay: Inhibition of CYP3A4 in human liver microsomes using testosterone as substrate incubated for 30 mins by LC-MS/MS analysis; assay type: ADME
[17] = Toxicity in CBAxC57BL/6J mouse assessed as effect on locomotor activity at 10 to 100 mg/kg, po bid for 14.5 days; assay type: organism-based; conditions: in vivo, 348 h, dose 10-100 mg/kg, time 14.5 day; in short: as §1
[18] = In vivo inhibition of Class 2B HDAC in CBAxC57BL/6J mouse brain assessed as increase in tubulin acetylation at 30 to 100 mg/kg, po bid for 14.5 days by western blot analysis; assay type: organism-based; conditions: 348 h, dose 30-100 mg/kg, time 14.5 day
In short: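 R6/2 and wild-type littermate mice of both sexes were dosed orally b.i.d. for 14.5 days with 10, 30 or 100 mg/kg or vehicle (10% w/v hydroxypropyl-β-cyclodextrin in 50 mM citrate buffer). Half-brains were collected 2 h after the last dose. Dot blots measured global and H4K12 acetylation; Western blots measured H3, H4 and tubulin acetylation. Genotypes were pooled.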

[19] = Stability of the compound in simulated gastric fluid at 10 uM at pH 1.2 incubated for 4 hrs by LC-MS/MS analysis
[20] = Toxicity in CBAxC57BL/6J mouse assessed as effect on seizure at 10 to 100 mg/kg, po bid for 14.5 days; assay type: organism-based; conditions: in vivo, 348 h, dose 10-100 mg/kg, time 14.5 day; in short: as §1
[21] = Unbound fraction in mouse blood by equilibrium dialysis method; assay type: ADME, tissue-based
In short: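 Compound added to mouse blood; unbound fraction determined by equilibrium dialysis.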

Voltage-gated inwardly rectifying potassium channel KCNH2, sequence (Q12809 whole entry): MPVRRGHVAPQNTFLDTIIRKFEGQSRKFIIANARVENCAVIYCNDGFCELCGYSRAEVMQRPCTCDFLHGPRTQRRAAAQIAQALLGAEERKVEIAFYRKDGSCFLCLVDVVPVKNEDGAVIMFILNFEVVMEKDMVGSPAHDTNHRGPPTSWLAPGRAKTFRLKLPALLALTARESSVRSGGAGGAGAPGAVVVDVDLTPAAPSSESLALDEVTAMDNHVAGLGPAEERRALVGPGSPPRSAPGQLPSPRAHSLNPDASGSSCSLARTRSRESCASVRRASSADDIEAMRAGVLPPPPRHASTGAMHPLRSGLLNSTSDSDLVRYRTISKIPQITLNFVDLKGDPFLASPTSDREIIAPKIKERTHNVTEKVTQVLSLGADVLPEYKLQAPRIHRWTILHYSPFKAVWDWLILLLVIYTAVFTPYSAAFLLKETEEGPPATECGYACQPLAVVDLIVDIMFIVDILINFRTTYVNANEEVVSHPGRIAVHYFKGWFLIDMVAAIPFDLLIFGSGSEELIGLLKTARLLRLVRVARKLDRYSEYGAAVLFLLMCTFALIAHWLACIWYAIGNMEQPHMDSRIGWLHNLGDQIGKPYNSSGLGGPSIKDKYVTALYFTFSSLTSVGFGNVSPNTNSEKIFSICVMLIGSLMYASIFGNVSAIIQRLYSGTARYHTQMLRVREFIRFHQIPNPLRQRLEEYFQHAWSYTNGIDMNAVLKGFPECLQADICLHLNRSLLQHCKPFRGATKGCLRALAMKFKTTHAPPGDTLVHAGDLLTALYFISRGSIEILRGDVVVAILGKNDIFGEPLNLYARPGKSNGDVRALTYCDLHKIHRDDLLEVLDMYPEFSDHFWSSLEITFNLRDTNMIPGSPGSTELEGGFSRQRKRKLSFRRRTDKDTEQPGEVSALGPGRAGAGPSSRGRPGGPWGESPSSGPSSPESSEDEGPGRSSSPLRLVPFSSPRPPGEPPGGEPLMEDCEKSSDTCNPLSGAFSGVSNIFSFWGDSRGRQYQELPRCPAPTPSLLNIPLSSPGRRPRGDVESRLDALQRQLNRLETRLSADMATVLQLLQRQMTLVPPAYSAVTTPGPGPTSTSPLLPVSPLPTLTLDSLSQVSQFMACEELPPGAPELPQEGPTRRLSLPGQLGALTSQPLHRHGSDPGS
Muscarinic acetylcholine receptor M1 (Homo sapiens), sequence (P11229 whole entry): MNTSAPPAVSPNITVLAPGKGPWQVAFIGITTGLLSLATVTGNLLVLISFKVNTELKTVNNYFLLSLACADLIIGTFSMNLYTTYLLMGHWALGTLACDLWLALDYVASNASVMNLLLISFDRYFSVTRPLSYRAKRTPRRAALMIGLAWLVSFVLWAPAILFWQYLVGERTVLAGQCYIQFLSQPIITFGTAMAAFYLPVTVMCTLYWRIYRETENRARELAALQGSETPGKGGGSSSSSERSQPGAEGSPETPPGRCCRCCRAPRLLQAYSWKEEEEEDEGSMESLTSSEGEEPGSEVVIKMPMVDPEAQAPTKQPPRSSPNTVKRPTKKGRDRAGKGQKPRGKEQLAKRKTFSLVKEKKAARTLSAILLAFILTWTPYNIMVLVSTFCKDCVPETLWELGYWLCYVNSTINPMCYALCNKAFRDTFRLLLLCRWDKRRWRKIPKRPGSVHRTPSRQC
Cytochrome P450 3A4, sequence (P08684 whole entry): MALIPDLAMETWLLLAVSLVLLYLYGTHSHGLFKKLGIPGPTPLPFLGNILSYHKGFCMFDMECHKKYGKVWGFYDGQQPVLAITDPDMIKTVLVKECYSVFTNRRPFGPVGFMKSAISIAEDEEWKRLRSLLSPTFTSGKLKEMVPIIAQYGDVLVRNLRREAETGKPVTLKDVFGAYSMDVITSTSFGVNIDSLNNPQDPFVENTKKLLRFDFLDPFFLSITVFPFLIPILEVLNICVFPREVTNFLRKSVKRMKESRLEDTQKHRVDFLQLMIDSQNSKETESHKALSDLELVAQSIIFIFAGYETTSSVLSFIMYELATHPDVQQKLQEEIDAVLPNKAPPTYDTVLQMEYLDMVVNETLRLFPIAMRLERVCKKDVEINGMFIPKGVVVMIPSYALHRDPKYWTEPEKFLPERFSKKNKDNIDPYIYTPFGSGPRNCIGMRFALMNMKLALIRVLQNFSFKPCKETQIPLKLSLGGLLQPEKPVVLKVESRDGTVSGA
Cytochrome P450 1A2, sequence (P05177 whole entry): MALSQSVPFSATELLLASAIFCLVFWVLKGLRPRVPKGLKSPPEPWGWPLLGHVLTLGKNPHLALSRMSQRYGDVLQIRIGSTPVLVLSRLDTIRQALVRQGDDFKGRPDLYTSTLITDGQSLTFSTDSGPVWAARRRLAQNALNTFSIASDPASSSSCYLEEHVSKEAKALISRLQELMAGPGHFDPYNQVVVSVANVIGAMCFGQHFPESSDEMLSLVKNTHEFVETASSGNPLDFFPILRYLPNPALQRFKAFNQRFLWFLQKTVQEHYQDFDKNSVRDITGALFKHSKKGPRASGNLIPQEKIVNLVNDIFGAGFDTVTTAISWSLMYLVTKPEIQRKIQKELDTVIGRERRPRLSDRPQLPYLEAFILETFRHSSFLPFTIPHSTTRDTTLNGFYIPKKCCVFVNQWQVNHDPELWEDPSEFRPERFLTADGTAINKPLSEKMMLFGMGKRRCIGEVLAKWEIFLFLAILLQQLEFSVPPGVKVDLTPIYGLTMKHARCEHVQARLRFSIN
Histone deacetylase 1, sequence (Q13547 whole entry): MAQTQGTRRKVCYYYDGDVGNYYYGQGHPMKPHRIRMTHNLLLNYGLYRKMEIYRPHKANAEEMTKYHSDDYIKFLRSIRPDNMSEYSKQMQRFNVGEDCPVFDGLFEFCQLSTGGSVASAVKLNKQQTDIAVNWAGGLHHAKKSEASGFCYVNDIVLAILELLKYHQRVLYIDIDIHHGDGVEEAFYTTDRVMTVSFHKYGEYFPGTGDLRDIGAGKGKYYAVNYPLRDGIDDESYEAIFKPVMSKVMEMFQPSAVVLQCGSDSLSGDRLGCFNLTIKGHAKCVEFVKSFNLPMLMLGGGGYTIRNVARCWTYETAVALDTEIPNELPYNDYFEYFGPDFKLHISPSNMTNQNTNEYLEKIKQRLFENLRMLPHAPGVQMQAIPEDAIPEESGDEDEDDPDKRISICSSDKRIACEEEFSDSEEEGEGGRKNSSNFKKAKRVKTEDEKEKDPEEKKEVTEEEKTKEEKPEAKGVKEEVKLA
Cytochrome P450 2C8, sequence (P10632 whole entry): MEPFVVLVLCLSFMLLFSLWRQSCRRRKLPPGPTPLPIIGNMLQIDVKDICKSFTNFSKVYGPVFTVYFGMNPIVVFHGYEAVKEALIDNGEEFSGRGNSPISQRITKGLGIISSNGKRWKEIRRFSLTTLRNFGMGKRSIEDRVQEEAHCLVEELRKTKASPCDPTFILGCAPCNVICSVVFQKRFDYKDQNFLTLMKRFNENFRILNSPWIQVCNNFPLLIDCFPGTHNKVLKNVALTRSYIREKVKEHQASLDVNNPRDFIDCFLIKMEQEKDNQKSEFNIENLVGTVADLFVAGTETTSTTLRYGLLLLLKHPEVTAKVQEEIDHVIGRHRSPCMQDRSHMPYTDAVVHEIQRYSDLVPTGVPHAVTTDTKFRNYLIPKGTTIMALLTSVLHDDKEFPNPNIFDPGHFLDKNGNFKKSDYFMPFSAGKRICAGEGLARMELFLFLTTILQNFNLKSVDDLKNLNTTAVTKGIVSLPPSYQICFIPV
Muscarinic acetylcholine receptor M2, sequence (P08172 whole entry): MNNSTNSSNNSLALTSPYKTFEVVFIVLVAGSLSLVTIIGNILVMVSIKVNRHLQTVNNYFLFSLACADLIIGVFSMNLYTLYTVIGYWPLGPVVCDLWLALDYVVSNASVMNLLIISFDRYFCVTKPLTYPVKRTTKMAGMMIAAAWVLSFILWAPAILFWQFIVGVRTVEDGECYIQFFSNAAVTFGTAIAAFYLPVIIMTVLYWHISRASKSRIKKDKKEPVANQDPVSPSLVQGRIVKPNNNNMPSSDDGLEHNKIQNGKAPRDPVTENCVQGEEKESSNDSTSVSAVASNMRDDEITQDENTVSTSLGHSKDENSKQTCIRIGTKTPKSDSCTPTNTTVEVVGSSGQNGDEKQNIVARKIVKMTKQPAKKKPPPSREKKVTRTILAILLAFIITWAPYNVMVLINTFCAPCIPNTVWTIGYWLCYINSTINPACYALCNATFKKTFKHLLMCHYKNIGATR
Muscarinic acetylcholine receptor M2 (Homo sapiens), sequence (P08172 whole entry): as above
Histone deacetylase 2, sequence (Q92769 whole entry): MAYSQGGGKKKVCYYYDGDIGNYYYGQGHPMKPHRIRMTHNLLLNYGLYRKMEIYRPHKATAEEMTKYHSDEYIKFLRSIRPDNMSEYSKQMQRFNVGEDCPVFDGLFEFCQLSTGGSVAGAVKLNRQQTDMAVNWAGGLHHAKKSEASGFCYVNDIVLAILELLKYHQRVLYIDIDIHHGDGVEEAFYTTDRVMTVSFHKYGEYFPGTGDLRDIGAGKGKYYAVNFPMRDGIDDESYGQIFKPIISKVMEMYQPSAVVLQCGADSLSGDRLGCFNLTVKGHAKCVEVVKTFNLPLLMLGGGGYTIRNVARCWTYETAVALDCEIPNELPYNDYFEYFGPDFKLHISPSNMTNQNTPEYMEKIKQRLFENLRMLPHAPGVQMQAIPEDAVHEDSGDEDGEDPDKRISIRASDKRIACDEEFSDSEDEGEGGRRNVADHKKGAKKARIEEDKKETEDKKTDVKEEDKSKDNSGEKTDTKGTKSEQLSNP

C[C@H](CN1CCC[C@@H]1C)NC(=O)c1ccc(-c2noc(C(F)(F)F)n2)cc1
IC50 (Cytochrome P450 2C8): > 50 µM
Activity [1]: Non-Toxic
IC50 (Histone deacetylase 1): 17 µM
IC50 (Cytochrome P450 1A2): > 50 µM
Kd [2]: > 5 µM
inhibition [3]: > 80%
Tmax [4]: 30 min
Activity [5]: Toxic
Activity [6]: Non-Toxic
IC50 (Histone deacetylase 9): 0.03 µM
bioavailability [7]: 100%
Stabilty [8]: Stable
clearance [9]: 70 mL/min/kg
Kd [10]: 3.9 µM
Activity [11]: Non-Toxic
Stabilty [12]: Stable
Activity [13]: Toxic
Activity [14]: Non-Toxic
IC50 (Histone deacetylase 2): 27 µM
inhibition [15]: > 80%
inhibition (Homo sapiens): > 50%
Activity [16]: Non-Toxic
IC50 (Cytochrome P450 3A4): > 50 µM
Activity [17]: Non-Toxic
Activity [18]: Toxic
Stability [19]: Stable
Activity [20]: Non-Toxic
fraction unbound [21]: 0.73
